Data set [1] can be described thus: folding enthalpy; higher = less favourable; fluorescence melt of hairpins on a sequencing array, two-state fit. Particulars: sodium 0.088 M. In a few lines:
(§1)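 Folding enthalpy and melting temperature come from bootstrapped two-state fits to Cy3 fluorescence of library hairpins carrying annealed Cy3 and quencher oligos on a sequenced MiSeq flow cell. Imaging was done in 50 mM Na-HEPES pH 8.0, 25 mM NaCl, stepping by 2.5 °C up to 60 °C, and signals were normalised to pre-quench Cy3 and to control constructs. Results of four replicates were combined by inverse variance, and fitted temperatures were raised by 9.35 °C to match UV melts.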

A short description of data set [2]: melting temperature; fluorescence melt of hairpins on a sequencing array, two-state fit, raised by 9.35 °C to match UV melts. Particulars: sodium 0.088 M. In a few lines: as §1

For the sequence GCATAGCGAAAGCTGTGC (((.(((....))).))), the folding enthalpy in data set [1] is -50.8 kcal/mol. Moreover, in data set [2], the Tm was found to be 59.9 °C.
The corresponding values for GCATAGGGAAACCTATGC (((((((....))))))) are -44.2 kcal/mol and 61.7 °C.
The like results for GCATATCGAAAGATTTGC (((.(((....))).))) were, in that order, -37 kcal/mol and 46.8 °C.
Regarding GCATATGAAAATATGC ((((((....)))))), in data set [1], the folding enthalpy is -29.2 kcal/mol. In addition, the Tm in data set [2] is 52.9 °C.
The corresponding values for GCATATGGAAACACATGC ((((.((....)).)))) are -26.8 kcal/mol and 35.8 °C.
The like results for GCATATGGAAACGTATGC (((((.(....).))))) were, in that order, -33.3 kcal/mol and 47 °C.
The corresponding values for GCATCACGAAAGTGGTGC (((.(((....))).))) are -37.8 kcal/mol and 64.3 °C.
As for GCATCAGCGAAAGCTTGC (((..(((....)))))), the folding enthalpy in data set [1] is -13.2 kcal/mol. The Tm in data set [2] is 41.3 °C.
The corresponding values for GCATCAGGAAACCAATGC ((((..(....)..)))) are -12.1 kcal/mol and 23.8 °C.
The corresponding values for GCATCCCCGAAAGGGTGC (((..(((....)))))) are -17.5 kcal/mol and 53.5 °C.
The like results for GCATCCGAAAGGACGTGC ((((((....)))..))) were, in that order, -19.4 kcal/mol and 38.3 °C.
With GCATCCGAAAGGAGATGC ((((((....)))..))), in data set [1], the folding enthalpy is -33.6 kcal/mol. Besides, the Tm in data set [2] was found to be 50.1 °C.
The corresponding values for GCATCCGGAAACGGGTGC (((.(((....))).))) are -39.5 kcal/mol and 62.7 °C.
Regarding GCATCCTCGAAAGAGTGC (((..(((....)))))), in data set [1], the folding enthalpy is -19.1 kcal/mol. The Tm in data set [2] stood at 33.1 °C.
Turning to GCATCGCGAAAGCAAAGC ((.(.((....)).).)), the folding enthalpy in data set [1] is -9.75 kcal/mol. Further, the Tm in data set [2] is 38.9 °C.
For the sequence GCATCGCGAAAGCAACGC ((.(.((....)).).)), the folding enthalpy in data set [1] is -13.5 kcal/mol. In data set [2], the Tm came to 40.6 °C.
Consider GCATCGCGAAAGCCCTGC (((..((....))..))), for which the folding enthalpy in data set [1] is -7.86 kcal/mol. In addition, the Tm in data set [2] was found to be 33 °C.
For the sequence GCATCGCGAAAGCGAAGC ((.((((....)))).)), the folding enthalpy in data set [1] is -19.1 kcal/mol. Also, the Tm in data set [2] was found to be 61.3 °C.
For the sequence GCATCGGGAAACCAATGC ((((.((....)).)))), the folding enthalpy in data set [1] was -29 kcal/mol. In addition, the Tm in data set [2] worked out at 42.2 °C.
On to GCATCGGGAAACCGATAC (.(((((....))))).), for which the folding enthalpy in data set [1] is -13.7 kcal/mol. The Tm in data set [2] turned out to be 41.5 °C.
The like results for GCATCTCGAAAGAGTGC (((.(((....)))))) were, in that order, -49.8 kcal/mol and 53.4 °C.
The corresponding values for GCATGACGAAAGTCCTGC (((.(((....))).))) are -34.5 kcal/mol and 51 °C.
Take GCATGAGGAAACCCATGC (((((.(....).))))): the folding enthalpy in data set [1] is -36.8 kcal/mol. Further, the Tm in data set [2] came to 48.6 °C.
The like results for GCATGAGGAAACTCATAC (.(((((....))))).) were, in that order, -17.2 kcal/mol and 32.6 °C.
The corresponding values for GCATGAGGAAACTCGTGC (((.(((....))).))) are -47.4 kcal/mol and 52.9 °C.
The corresponding values for GCATGCGAAAGCAGTTGC ((((((....)))..))) are -16.5 kcal/mol and 43 °C.
For GCATGCGAAAGCATCTGC ((((((....)))..))), the folding enthalpy in data set [1] was -13.4 kcal/mol. Moreover, in data set [2], the Tm came to 47 °C.
The corresponding values for GCATGCGAAAGCATTGC ((((((....))).))) are -21.3 kcal/mol and 57.9 °C.
The like results for GCATGCGCGAAAGCGTGC (((..(((....)))))) were, in that order, -13.4 kcal/mol and 51.8 °C.
Turning to GCATGGAAACATGC (((((....))))), the folding enthalpy in data set [1] was -30.9 kcal/mol. Moreover, the Tm in data set [2] was found to be 57.4 °C.
The like results for GCATGGCGAAAGCATTGC (((..((....))..))) were, in that order, -20 kcal/mol and 49.6 °C.
The corresponding values for GCATGGCGAAAGCCGAGC ((..(((....)))..)) are -17.1 kcal/mol and 55.7 °C.
As for GCATGGCGAAAGCCTCGC ((..(((....)))..)), the folding enthalpy in data set [1] was -13.4 kcal/mol. In data set [2], the Tm stood at 43.7 °C.
As for GCATGGCGAAAGCCTGGC ((..(((....)))..)), the folding enthalpy in data set [1] is -18.4 kcal/mol. Besides, the Tm in data set [2] was determined as 53.4 °C.
With GCATGGCGAAAGCGACGC ((.(.((....)).).)), the folding enthalpy in data set [1] is -12.7 kcal/mol. For the same sequence, the Tm in data set [2] amounted to 38.3 °C.
The like results for GCATGGCGAAAGCTAGGC ((.(.((....)).).)) were, in that order, -21.6 kcal/mol and 52.2 °C.
Regarding GCATGTCGAAAGACTGC (((.(((....)))))), in data set [1], the folding enthalpy was -35 kcal/mol. In data set [2], the Tm stood at 56.1 °C.
The corresponding values for GCATGTGGAAACACATAC (.(((((....))))).) are -14.9 kcal/mol and 38.6 °C.
The corresponding values for GCATTACGAAAGTATTGC (((.(((....))).))) are -29.3 kcal/mol and 48.9 °C.
The like results for GCATTAGAAATAATGC ((((((....)))))) were, in that order, -24.5 kcal/mol and 48.2 °C.
Turning to GCATTATCGAAAGATTGC (((..(((....)))))), the folding enthalpy in data set [1] is -14.4 kcal/mol. In addition, the Tm in data set [2] was 30.6 °C.
The like results for GCATTCACGAAAGTGTGC (((..(((....)))))) were, in that order, -18.2 kcal/mol and 37.6 °C.
The corresponding values for GCATTCCGAAAGGACTGC (((.(((....))).))) are -22.2 kcal/mol and 50.8 °C.
For GCATTCCGAAAGGATTGC (((.(((....))).))), the folding enthalpy in data set [1] is -35.6 kcal/mol. Further, in data set [2], the Tm amounted to 54.4 °C.
The like results for GCATTCGAAAGAAGATGC ((((((....)))..))) were, in that order, -17.7 kcal/mol and 36.2 °C.
As to GCATTCGAAAGAATATGC ((((((....)))..))), the folding enthalpy in data set [1] is -24.8 kcal/mol. Besides, in data set [2], the Tm came to 36.1 °C.
With GCATTCGAAAGAATGC ((((((....)))))), the folding enthalpy in data set [1] was -28.3 kcal/mol. For the same sequence, the Tm in data set [2] stood at 69.2 °C.
The like results for GCATTCGAAAGAATTTGC ((((((....)))..))) were, in that order, -16.9 kcal/mol and 30.2 °C.
Turning to GCATTCGGAAACAAATGC (((((.(....).))))), the folding enthalpy in data set [1] was -28.9 kcal/mol. Moreover, the Tm in data set [2] worked out at 38 °C.
The like results for GCATTCGGAAACGAACGC ((.((((....)))).)) were, in that order, -37.2 kcal/mol and 46.7 °C.
The like results for GCATTCGGAAACGGATGC ((((.((....)).)))) were, in that order, -36.9 kcal/mol and 54 °C.
For the sequence GCATTCTCGAAAGAGTGC (((..(((....)))))), the folding enthalpy in data set [1] is -24.3 kcal/mol. In data set [2], the Tm was 40.9 °C.
The corresponding values for GCATTGCGAAAGCAGAGC ((..(((....)))..)) are -18.2 kcal/mol and 47.5 °C.
The like results for GCATTGCGAAAGCAGCGC ((..(((....)))..)) were, in that order, -16.1 kcal/mol and 54.9 °C.
The like results for GCATTGCGAAAGCATTGC (((.(((....))).))) were, in that order, -52.2 kcal/mol and 55.4 °C.
On to GCATTGCGAAAGCCAAGC ((.(.((....)).).)), for which, in data set [1], the folding enthalpy was -9.84 kcal/mol. Further, in data set [2], the Tm stood at 28.6 °C.
Turning to GCATTGCGAAAGCCTTGC (((..((....))..))), the folding enthalpy in data set [1] was -25 kcal/mol. For the same sequence, the Tm in data set [2] came out at 39.3 °C.
For the sequence GCATTGGGAAACCAGTGC (((.(((....))).))), in data set [1], the folding enthalpy was -34.4 kcal/mol. For the same sequence, the Tm in data set [2] came out at 50.7 °C.
Consider GCATTTCCGAAAGGATGC (((..(((....)))))), for which, in data set [1], the folding enthalpy is -21.6 kcal/mol. Further, in data set [2], the Tm was 38.4 °C.
For GCATTTCGAAAGAACTGC (((.(((....))).))), the folding enthalpy in data set [1] was -32.1 kcal/mol. Also, the Tm in data set [2] is 43 °C.
As to GCATTTGAAAAAATGC ((((((....)))))), in data set [1], the folding enthalpy was -30.9 kcal/mol. The Tm in data set [2] came out at 52.8 °C.
GCATTTGGAAACAAGTGC (((.(((....))).))): in data set [1], the folding enthalpy is -26.2 kcal/mol. Also, the Tm in data set [2] came out at 46.3 °C.
The corresponding values for GCCAAAACGAAAGTTGGC (((..(((....)))))) are -30.7 kcal/mol and 51.4 °C.
The corresponding values for GCCAAACGAAAGTTGGC (((.(((....)))))) are -34.5 kcal/mol and 56.8 °C.
The like results for GCCAAAGGAAACTTTGAC (.(((((....))))).) were, in that order, -21.9 kcal/mol and 32.3 °C.
For the sequence GCCAAAGGAAACTTTGGC (((((((....))))))), the folding enthalpy in data set [1] was -44.4 kcal/mol. Besides, the Tm in data set [2] was found to be 64 °C.
On to GCCAACGAAAGTTGAGGC ((((((....)))..))), for which, in data set [1], the folding enthalpy is -19.4 kcal/mol. Also, in data set [2], the Tm was determined as 48.5 °C.
For the sequence GCCAACGGAAACGCTGGC ((((.((....)).)))), in data set [1], the folding enthalpy is -40 kcal/mol. In data set [2], the Tm was 52 °C.
Turning to GCCAACGGAAACGTTGAC (.(((((....))))).), the folding enthalpy in data set [1] is -16.5 kcal/mol. Further, the Tm in data set [2] worked out at 46.5 °C.
For GCCAAGACGAAAGTCGGC (((..(((....)))))), in data set [1], the folding enthalpy was -23.7 kcal/mol. The Tm in data set [2] was found to be 54.6 °C.
As for GCCAAGCGAAAGCAGGGC (((..((....))..))), the folding enthalpy in data set [1] was -26.4 kcal/mol. Moreover, the Tm in data set [2] turned out to be 60.4 °C.
The corresponding values for GCCAAGCGAAAGCATTGC ((.(.((....)).).)) are -11.2 kcal/mol and 32.5 °C.
The corresponding values for GCCAAGCGAAAGCCCGGC (((..((....))..))) are -20.7 kcal/mol and 45.8 °C.
